In ChEMBL document CHEMBL1811780, “Could LogP be a principal determinant of biological activity in 18-crown-6 ethers? Synthesis of biologically active adamantane-substituted diaza-crowns” (Eur J Med Chem, 2011):
Active and inactive are the calls of the source. The rule behind the calls is not given here.

What was measured:
SW-620 [1] = experiment: Antiproliferative activity against human SW620 cells after 72 hrs by MTT assay; assay type: functional; details: SW-620, 72 h
How it was run: (§1)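 Adherent monolayers grown in DMEM with 10% FBS, 2 mM L-glutamine, penicillin and streptomycin at 37 °C, 5% CO2. Cells seeded on day 0, then given five 10-fold dilutions (10^-8 to 10^-4 mol/L), DMSO at most 0.25%, for 72 h. MTT read at 570 nm. GI50 from linear regression of percentage growth around 50%. Quadruplicate points; mean of three experiments.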

HeLa = experiment: Antiproliferative activity against human HeLa cells after 72 hrs by MTT assay; assay type: functional; how it was run: as §1
Escherichia coli [2] = experiment: Antibacterial activity against Escherichia coli assessed as growth inhibition at 10^-4 M after 105 mins; assay type: functional; details: 1.75 h, read-out: GI
How it was run: (§2)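 E. coli grown in LB at 37 °C with shaking to OD600 ≈0.1. Culture split into untreated control and four treated aliquots at 10^-4, 10^-5, 10^-6 and 10^-7 M. Grown 105 min (about three mass doublings) at 37 °C. Dilutions in phosphate buffer plated on LB, incubated overnight at 37 °C, CFU counted. % growth inhibition and GI50 derived as for tumour cells. Quadruplicate, at least two experiments.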

MIA PaCa-2 = experiment: Antiproliferative activity against human MIAPaCa2 cells after 72 hrs by MTT assay; assay type: functional; details: MIA PaCa-2, 72 h; how it was run: as §1
Bacillus subtilis = experiment: Antibacterial activity against Bacillus subtilis after 70 mins; assay type: functional, organism-based
NCI-H460 = experiment: Antiproliferative activity against human H460 cells after 72 hrs by MTT assay; assay type: functional; details: NCI-H460, 72 h; how it was run: as §1
MCF7 = experiment: Antiproliferative activity against human MCF7 cells after 72 hrs by MTT assay; assay type: functional; details: MCF7, 72 h; how it was run: as §1
HCT-116 = experiment: Antiproliferative activity against human HCT116 cells after 72 hrs by MTT assay; assay type: functional; details: HCT-116, 72 h; how it was run: as §1
MOLT-4 = experiment: Antiproliferative activity against human MOLT4 cells after 72 hrs by MTT assay; assay type: functional; details: MOLT-4, 72 h
How it was run: as §1, with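 “MOLT-4” for “Adherent monolayers”, “suspension in RPMI” for “DMEM”, “Treated with” for “Cells seeded on day 0, then given”, “by” for “from”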

SW-620 [3] = experiment: Cell cycle arrest in human SW620 cells assessed as G1 phase delay at 10 uM after 24 to 48 hrs using propidium iodide staining by flow cytometry; assay type: functional, cell-based
How it was run: (§3)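 2×10^5 SW 620 cells per well were treated 24 h after seeding, for 24 or 48 h. Attached and floating cells were pooled, fixed in 70% ethanol, then stained with 1 µg/ml PI plus RNase A. 20000 events were acquired by flow cytometry. Phase percentages came from DNA histograms; subG1 is given as a percentage of all counts.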

SW-620 [4] = experiment: Cell cycle arrest in human SW620 cells assessed as S phase reduction at 10 uM after 24 to 48 hrs using propidium iodide staining by flow cytometry; assay type: functional, cell-based; how it was run: as §3
SW-620 [5] = experiment: Cell cycle arrest in human SW620 cells assessed as accumulation in subG1 phase at 10 uM after 24 to 48 hrs using propidium iodide staining by flow cytometry; assay type: functional, cell-based; how it was run: as §3
SW-620 [6] = experiment: Cell cycle arrest in human SW620 cells assessed as G1 phase delay at 5 uM after 24 to 48 hrs using propidium iodide staining by flow cytometry; assay type: functional, cell-based; how it was run: as §3
Escherichia coli [7] = experiment: Antibacterial activity against Escherichia coli after 105 mins; assay type: functional; details: 1.75 h; how it was run: as §2
SW-620 [8] = experiment: Cell cycle arrest in human SW620 cells assessed as S phase reduction at 5 uM after 24 to 48 hrs using propidium iodide staining by flow cytometry; assay type: functional, cell-based; how it was run: as §3
SW-620 [9] = experiment: Induction of apoptosis in human SW620 cells assessed as necrotic cells at 10 uM after 48 hrs using annexin-V/conjugated 7-AAD double staining by flow cytometry (reference value: 0.14%); assay type: functional
SW-620 [10] = experiment: Induction of apoptosis in human SW620 cells assessed as early apoptotic cells at 10 uM after 48 hrs using annexin-V/conjugated 7-AAD double staining by flow cytometry (reference value: 2.58%); assay type: functional
SW-620 [11] = experiment: Induction of apoptosis in human SW620 cells assessed as necrotic cells at 5 uM after 48 hrs using annexin-V/conjugated 7-AAD double staining by flow cytometry (reference value: 0.14%); assay type: functional
SW-620 [12] = experiment: Induction of apoptosis in human SW620 cells assessed as viable cells at 10 uM after 48 hrs using annexin-V/conjugated 7-AAD double staining by flow cytometry (reference value: 95.95%); assay type: functional; details: SW-620, 48 h, read-out: Activity
SW-620 [13] = experiment: Induction of apoptosis in human SW620 cells assessed as early apoptotic cells at 5 uM after 48 hrs using annexin-V/conjugated 7-AAD double staining by flow cytometry (reference value: 2.58%); assay type: functional
SW-620 [14] = experiment: Induction of apoptosis in human SW620 cells assessed as late apoptotic cells at 5 uM after 48 hrs using annexin-V/conjugated 7-AAD double staining by flow cytometry (reference value: 1.33%); assay type: functional
SW-620 [15] = experiment: Induction of apoptosis in human SW620 cells assessed as viable cells at 5 uM after 48 hrs using annexin-V/conjugated 7-AAD double staining by flow cytometry (reference value: 95.95%); assay type: functional; details: SW-620, 48 h, read-out: Activity
SW-620 [16] = experiment: Induction of apoptosis in human SW620 cells assessed as late apoptotic cells at 10 uM after 48 hrs using annexin-V/conjugated 7-AAD double staining by flow cytometry (reference value: 1.33%); assay type: functional

Row | SMILES | GI50 (SW-620 [1]) | GI50 (HeLa) | GI50 (MIA PaCa-2) | IC50 (Bacillus subtilis) | GI50 (NCI-H460) | GI50 (MCF7) | inhibition of growth at 100 µM (Escherichia coli [2]) | also measured
1 | C1COCC23CC4CC(C2)CC(COCCOCC25CC6CC(CC(CO1)(C6)O2)C5)(C4)O3 | 3 µM | 17 µM | 2 µM | 1580 µM | 4 µM | 13 µM | < 15% | 
2 | O=C(N1CCOCCOCCN(C(=O)C23CC4CC(CC(C4)C2)C3)CCOCCOCC1)C12CC3CC(CC(C3)C1)C2 | 21 µM |  |  | 75.9 µM | 12 µM | 9 µM | < 15% | 
3 | O=C(CCC12CC3CC(CC(C3)C1)C2)N1CCOCCOCCN(C(=O)CCC23CC4CC(CC(C4)C2)C3)CCOCCOCC1 | 19 µM |  |  | 129 µM | 11 µM | 2 µM | < 15% | GI50 (HCT-116): 6 µM; GI50 (MOLT-4): 3 µM
4 | c1ccc(CN2CCOCCOCCN(Cc3ccccc3)CCOCCOCC2)cc1 |  |  |  | 380 µM |  |  | < 15% | 
5 | C1COCCOCCNCCOCCOCCN1 | > 100 µM | > 100 µM | > 100 µM | 1580 µM | > 100 µM | > 100 µM |  | GI50 (HCT-116): > 100 µM; GI50 (MOLT-4): > 100 µM
6 | C(CN1CCOCCOCCN(CCCC23CC4CC(CC(C4)C2)C3)CCOCCOCC1)CC12CC3CC(CC(C3)C1)C2 | 1 µM |  |  | 17 µM | 1 µM | 2 µM | 26% | GI50 (HCT-116): 0.4 µM; Activity (SW-620 [3]): Active; Activity (SW-620 [4]): Active; Activity (SW-620 [5]): Active; Activity (SW-620 [6]): Active; GI50 (Escherichia coli [7]): 1000 µM; GI50 (MOLT-4): 1 µM; Activity (SW-620 [8]): Active
7 | C1COCCOCC23CC4CC(C2)CC(COCCOCCO1)(C4)O3 | > 100 µM | > 100 µM | > 100 µM | 1580 µM | > 100 µM | > 100 µM |  | 
8 | C(CN1CCOCCOCCOCCOCCOCC1)CC12CC3CC(CC(C3)C1)C2 | 9 µM | 14 µM | 11 µM |  | 15 µM | 6 µM |  | 
9 | O=C(CC12CC3CC(CC(C3)C1)C2)N1CCOCCOCCN(C(=O)CC23CC4CC(CC(C4)C2)C3)CCOCCOCC1 | 12 µM |  |  | 45.7 µM | 14 µM | 5 µM | < 15% | GI50 (HCT-116): 6 µM; GI50 (MOLT-4): 6 µM
10 | CC(C)(C)C1CCC2OCCOCCOC3CC(C(C)(C)C)CCC3OCCOCCOC2C1 (stereo not given) |  |  |  | 1.32 µM |  |  | < 15% | 
11 | COC(=O)[C@@H](NC(=O)CN1CCOCCOCCN(CC(=O)N[C@@H](C(=O)OC)c2ccccc2)CCOCCOCC1)c1ccccc1 |  |  |  | 380 µM |  |  | < 15% | 
12 | C1COCCN(CC23CC4CC(CC(C4)C2)C3)CCOCCOCCN(CC23CC4CC(CC(C4)C2)C3)CCO1 | 19 µM |  |  | 25.1 µM | 18 µM | 21 µM | < 15% | 
13 | C1COCCN(CCC23CC4CC(CC(C4)C2)C3)CCOCCOCCN(CCC23CC4CC(CC(C4)C2)C3)CCO1 | 2.6 µM | 2.3 µM | 1.7 µM | 251 µM | 4 µM | 4 µM | < 15% | Activity (SW-620 [9]): 0.87%; Activity (SW-620 [10]): 13.72%; Activity (SW-620 [11]): 0.17%; viability at 10 µM (SW-620 [12]): 76%; Activity (SW-620 [3]): Active; Activity (SW-620 [4]): Active; Activity (SW-620 [5]): Active; Activity (SW-620 [13]): 7.46%; Activity (SW-620 [14]): 2.34%; Activity (SW-620 [6]): Active; viability at 5 µM (SW-620 [15]): 90%; Activity (SW-620 [8]): Active; Activity (SW-620 [16]): 9.46%
14 | O=C(CC12CC3CC(CC(C3)C1)C2)N1CCOCCOCCOCCOCCOCC1 | > 100 µM | > 100 µM | > 100 µM |  | > 100 µM | > 100 µM | < 15% | 
15 | c1ccc2c(c1)OCCOCCOc1ccccc1OCCOCCO2 |  |  |  | 380 µM |  |  | < 15% | 

Further compounds by falling IC50 (Bacillus subtilis), results first:

Row | GI50 (SW-620 [1]) | GI50 (HeLa) | GI50 (MIA PaCa-2) | IC50 (Bacillus subtilis) | GI50 (NCI-H460) | GI50 (MCF7) | SMILES | inhibition of growth at 100 µM (Escherichia coli [2]) | also measured
16 |  |  |  | 1580 µM |  |  | O=C(NCC(=O)N1CCOCCOCCN(C(=O)CNC(=O)OCc2ccccc2)CCOCCOCC1)OCc1ccccc1 |  | 
17 |  |  |  | 1580 µM |  |  | CC(C)(C)c1cc2c(c(C(C)(C)C)c1)OCCOCCOc1c(cc(C(C)(C)C)cc1C(C)(C)C)OCCOCCO2 | < 15% | 
18 | 13 µM | 28 µM | 30 µM | 1580 µM | 72 µM | 17 µM | O=C(CCC12CC3CC(CC(C3)C1)C2)N1CCOCCOCCOCCOCCOCC1 | < 15% | 
19 | > 100 µM |  |  | 1580 µM | > 100 µM | > 100 µM | C1COCCOCCOCCOCCOCCN1 |  | 
20 | > 100 µM |  |  | 1580 µM | > 100 µM | > 100 µM | c1ccc(CN2CCOCCOCCOCCOCCOCC2)cc1 |  | 
21 |  |  |  | 166 µM |  |  | C1CCC2OCCOCCOC3CCCCC3OCCOCCOC2C1 (stereo not given) [ICOSAHYDRODIBENZO[B,K][1,4,7,10,13,16]HEXAOXACYCLOOCTADECINE] | < 15% | 
22 | 9 µM | 16 µM | 12 µM | 25.1 µM | 15 µM | 8 µM | C1COCCOCCN(CCC23CC4CC(CC(C4)C2)C3)CCOCCOCCO1 |  | 
23 |  |  |  | 2 µM |  |  | CC(C)(C)c1ccc2c(c1)OCCOCCOc1cc(C(C)(C)C)ccc1OCCOCCO2 | < 15% | 
